Legend:
[1] = Antiaggregatory activity in human platelets assessed as inhibition of collagen-induced platelet aggregation preincubated for 3 mins before collagen challenge by turbidimetry analysis; assay type: functional, cell-based
Procedure, shortened: (§1)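 Washed platelets from ACD-anticoagulated blood of drug-free healthy volunteers, resuspended at 3 × 10⁸/ml in Tyrode's solution with Ca²⁺ 2 mM, glucose 11.1 mM and BSA 3.5 mg/ml. Platelets were stirred at 1200 rpm and 37 °C for 3 min with DMSO (0.5%, vehicle) or compound, then the inducer was added. Aggregation was read by light-transmission aggregometry. IC50 is the mean of two independent experiments (TPA lines n = 3).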

[2] = Antiaggregatory activity in human platelets assessed as inhibition of thrombin-induced platelet aggregation preincubated for 3 mins before thrombin challenge by turbidimetry analysis; assay type: functional, cell-based; procedure, shortened: as §1
MDA-MB-231 [3] = test: Cytotoxicity against human MDA-MB-231 cells after 72 hrs by MTT assay; assay type: functional, cell-based; conditions: MDA-MB-231, 72 h
Procedure, shortened: (§2)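 MDA-MB-231 breast cancer or HBL-100 non-malignant breast epithelial cells: freshly trypsinized cells seeded at 8000 per well, with compound added from DMSO-diluted stock. After 72 h, attached cells were given MTT (0.5 mg/mL, 1 h) and solubilized in DMSO.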

MDA-MB-231 [4] = test: Cytotoxicity against human MDA-MB-231 cells at 20 uM after 72 hrs by MTT assay; assay type: functional; conditions: MDA-MB-231, 72 h
HBL-100 [5] = test: Cytotoxicity against human HBL100 cells after 72 hrs by MTT assay; assay type: functional, cell-based; conditions: HBL-100, 72 h; procedure, shortened: as §2
HBL-100 [6] = test: Cytotoxicity against human HBL100 cells at 20 uM after 72 hrs by MTT assay; assay type: functional; conditions: HBL-100, 72 h

SMILES	IC50 [1] [µM]	IC50 [2] [µM]	IC50 (MDA-MB-231 [3]) [µM]	inhibition at 20 µM (MDA-MB-231 [4]) [%]	IC50 (HBL-100 [5]) [µM]	inhibition at 20 µM (HBL-100 [6]) [%]
COc1cc(/C=C/[N+](=O)[O-])ccc1OC(=O)c1ccccc1Br	2	5.4	> 20	8.3	> 20	10
COc1cc(/C=C/[N+](=O)[O-])ccc1OC(=O)c1ccc(F)cc1F	2	3	> 20	18.5	> 20	16
O=[N+]([O-])/C=C/c1ccc2c(c1)OCO2	7.2	14	14	–	> 20	39.2
COc1cc(/C=C/[N+](=O)[O-])ccc1OC(=O)c1ccccc1C(F)(F)F	1.3	2.5	> 20	20.4	> 20	2.4
COc1cc(/C=C/[N+](=O)[O-])ccc1O	16.4	66.5	–	–	–	–
O=[N+]([O-])C(=Cc1ccccc1)[N+](=O)[O-]	3	5.7	9.9	–	> 20	34.2
O=[N+]([O-])/C=C/c1ccc(O)cc1	18.4	45.1	> 20	38.3	16.3	–
COc1cc(/C=C/[N+](=O)[O-])ccc1OC(=O)c1cccc(C(F)(F)F)c1	1.7	3.3	> 20	34.9	> 20	12.5
COc1cc(/C=C/[N+](=O)[O-])ccc1OC(=O)c1cc(OC)c(OC)c(OC)c1	1.1	1.1	13.9	–	> 20	47.4
COc1cc(/C=C/[N+](=O)[O-])ccc1OC(=O)c1cccc(Br)c1	0.9	1.3	> 20	19.1	> 20	18.2
COc1cc(/C=C/[N+](=O)[O-])ccc1OC(=O)c1ccccc1	1.1	2.7	13.1	–	> 20	0
O=[N+]([O-])/C(O)=C/c1ccccc1	7.8	35.5	13.9	21.2	> 20	34.9
COc1ccc(/C=C/[N+](=O)[O-])cc1O	7.2	28.5	18.9	–	12.8	–
COc1cc(/C=C/[N+](=O)[O-])ccc1OC(=O)c1cccc(F)c1	1.4	2.6	> 20	44.9	> 20	38.2
COc1cc(/C=C/[N+](=O)[O-])ccc1OC(=O)c1ccccc1F	1.6	4.7	> 20	26.5	> 20	4.9
COc1cc(/C=C/[N+](=O)[O-])ccc1OC(=O)c1ccc(F)c(F)c1	1.1	2.9	> 20	22.1	> 20	0.5
COc1cc(/C=C/[N+](=O)[O-])ccc1OC(=O)c1ccccc1OC	0.8	2.1	19.4	–	> 10	8.8
COc1cc(/C=C/[N+](=O)[O-])ccc1OC(=O)c1ccc(C)cc1	2	2.7	> 20	7.9	> 20	8

SMILES	IC50 [1] [µM]	IC50 [2] [µM]	IC50 (MDA-MB-231 [3]) [µM]	inhibition at 20 µM (MDA-MB-231 [4]) [%]	IC50 (HBL-100 [5]) [µM]	inhibition at 20 µM (HBL-100 [6]) [%]
COc1ccc(/C=C/[N+](=O)[O-])cc1OC	7.6	12.8	–	–	–	–
COc1cccc(C(=O)Oc2ccc(/C=C/[N+](=O)[O-])cc2OC)c1	0.7	2.9	> 20	28.9	12.1	–
COc1cc(/C=C/[N+](=O)[O-])ccc1OC(=O)c1ccc(Cl)cc1Cl	0.7	0.7	> 20	-0.1	> 20	9.9
COc1cc(/C=C/[N+](=O)[O-])ccc1OC(=O)c1ccccc1Cl	0.6	1	> 20	7	> 20	8.2
COc1cc(/C=C/[N+](=O)[O-])ccc1OC(=O)c1cc(Cl)cc(Cl)c1	1.4	1.9	> 20	20	> 20	15.6
COc1cc(/C=C/[N+](=O)[O-])ccc1OC(=O)c1cccc(Cl)c1	0.5	1.2	18.9	–	> 20	23.2
COc1ccc(C(=O)Oc2ccc(/C=C/[N+](=O)[O-])cc2OC)cc1	0.8	3.5	18.1	–	> 20	22.7
O=[N+]([O-])/C=C/c1ccc(Cl)cc1	3.5	7.5	> 20	36.6	15.7	–
COc1ccc(/C=C/[N+](=O)[O-])cc1OC(=O)c1ccccc1	0.8	1.9	7.7	–	< 10	79.8
COc1ccc(/C=C(\C)[N+](=O)[O-])cc1OC(=O)c1ccccc1	1	2.9	6.6	–	7.3	–
Cc1ccc(/C=C/[N+](=O)[O-])cc1	5.9	8.9	> 20	–	15	–
CCOc1cc(/C=C(\C)[N+](=O)[O-])ccc1OC(=O)c1ccccc1	1.1	0.8	12.1	–	14.6	–
CCOc1cc(/C=C/[N+](=O)[O-])ccc1OC(=O)c1ccccc1	1	1.2	15.3	–	11.6	–
COc1cc(/C=C/[N+](=O)[O-])ccc1OC(=O)c1cc(F)c(F)c(F)c1	0.9	1.4	12.4	–	> 20	16.6
COc1cc(/C=C/[N+](=O)[O-])ccc1OC(=O)c1ccc(F)cc1	0.8	0.9	9.8	–	> 20	25.1
O=[N+]([O-])/C=C/c1ccccc1 [(2-NITROVINYL)BENZENE]	4.9	17.8	–	–	–	–
COc1cc(/C=C/[N+](=O)[O-])ccc1OC(=O)c1cccc(C)c1	0.9	1.7	13.4	–	4.1	–
COc1ccc(/C=C/[N+](=O)[O-])cc1	3.5	12.1	16.3	–	13	–

— ChEMBL document CHEMBL1268838, “The synthesis and biologic evaluation of anti-platelet and cytotoxic β-nitrostyrenes” (Bioorg Med Chem, 2010)
